# Measurements as given in ChEMBL document CHEMBL1944570, “Discovery of 4''-ether linked azithromycin-quinolone hybrid series: influence of the central linker on the antibacterial activity” (ACS Med Chem Lett, 2011).
# Legend:
# [1] = tested on: Staphylococcus aureus; assay: Antibacterial activity against constitutive MLS resistant Staphylococcus aureus by agar microdilution method; assay type: functional
# Procedure, shortened: (§1)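 MIC by agar microdilution following NCCLS standards; strains drawn from the PLIVA Research Institute culture collection. MIC reported in μg/mL.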
# [2] = tested on: Streptococcus pyogenes; assay: Antibacterial activity against constitutive MLS resistant Streptococcus pyogenes by agar microdilution method; assay type: functional; procedure, shortened: as §1
# [3] = tested on: Haemophilus influenzae; assay: Antibacterial activity against Haemophilus influenzae B0529 by agar microdilution method; assay type: functional
# Procedure, shortened: (§2)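 Agar microdilution MIC per NCCLS standards against strains from the Pliva Research Institute culture collection; values in µg/mL. Panel included erythromycin-susceptible strains and strains with inducible or constitutive MLS resistance.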
# [4] = tested on: Staphylococcus aureus; assay: Antibacterial activity against erythromycin-susceptible Staphylococcus aureus by agar microdilution method; assay type: functional; procedure, shortened: as §2
# [5] = tested on: Streptococcus pneumoniae; assay: Antibacterial activity against constitutive MLS resistant Streptococcus pneumoniae by agar microdilution method; assay type: functional; procedure, shortened: as §1
# [6] = tested on: Moraxella catarrhalis; assay: Antibacterial activity against Moraxella catarrhalis by agar microdilution method; assay type: functional; procedure, shortened: as §2
# [7] = tested on: Streptococcus pyogenes; assay: Antibacterial activity against efflux mediated macrolide resistant Streptococcus pyogenes by agar microdilution method; assay type: functional; procedure, shortened: as §1
# [8] = tested on: Staphylococcus aureus; assay: Antibacterial activity against Staphylococcus aureus with inducible resistance to MLS by agar microdilution method; assay type: functional; procedure, shortened: as §1
# [9] = Inhibition of protein synthesis using Escherichia coli S30 extracts preincubated for 10 mins measured after 50 mins by luciferase reporter gene assay; assay type: functional
# [10] = Inhibition of Escherichia coli topoisomerase 4-mediated relaxation of supercoiled pBR322 DNA
# [11] = tested on: Staphylococcus aureus; assay: Antibacterial activity against efflux mediated macrolide resistant Staphylococcus aureus by agar microdilution method; assay type: functional; procedure, shortened: as §1
# [12] = Inhibition of Escherichia coli DNA gyrase-mediated supercoiling of relaxed pBR322 DNA
# [13] = tested on: Streptococcus pneumoniae; assay: Antibacterial activity against erythromycin-susceptible Streptococcus pneumoniae by agar microdilution method; assay type: functional; procedure, shortened: as §1
# [14] = tested on: Staphylococcus aureus; assay: Antibacterial activity against ciprofloxacin-resistant Staphylococcus aureus by agar microdilution method; assay type: functional; procedure, shortened: as §1
# [15] = tested on: Streptococcus pyogenes; assay: Antibacterial activity against erythromycin-susceptible Streptococcus pyogenes by agar microdilution method; assay type: functional; procedure, shortened: as §1
# [16] = tested on: Streptococcus pneumoniae; assay: Antibacterial activity against efflux mediated macrolide resistant Streptococcus pneumoniae by agar microdilution method; assay type: functional; procedure, shortened: as §1
# [17] = tested on: Streptococcus pyogenes; assay: Antibacterial activity against Streptococcus pyogenes with inducible resistance to MLS by agar microdilution method; assay type: functional; procedure, shortened: as §1
Structure (SMILES),MIC [1] [µg/mL],MIC [2] [µg/mL],MIC [3] [µg/mL],MIC [4] [µg/mL],MIC [5] [µg/mL],MIC [6] [µg/mL],MIC [7] [µg/mL],MIC [8] [µg/mL],IC50 [9] [µM],IC50 [10] [µM],MIC [11] [µg/mL],IC50 [12] [µM],MIC [13] [µg/mL],MIC [14] [µg/mL],MIC [15] [µg/mL],MIC [16] [µg/mL],MIC [17] [µg/mL]
CC[C@H]1OC(=O)[C@H](C)[C@@H](O[C@H]2C[C@@](C)(OC)[C@@H](OCCNCCOCCNc3cc4c(=O)c(C(=O)O)cn(C5CC5)c4cc3Cl)[C@H](C)O2)[C@H](C)[C@@H](O[C@@H]2O[C@H](C)C[C@H](N(C)C)[C@H]2O)[C@](C)(O)C[C@@H](C)CN(C)[C@H](C)[C@@H](O)[C@]1(C)O,64,1,0.5,≤ 0.125,0.25,0.125,0.125,0.25,0.35,50,0.5,60,≤ 0.125,≥ 64,≤ 0.125,,
O=C(O)c1cn(C2CC2)c2cc(N3CCNCC3)c(F)cc2c1=O [CIPROFLOXACIN],,0.5,≤ 0.125,,0.25,0.125,≤ 0.125,≤ 0.125,> 50,3,≤ 0.125,0.8,≤ 0.125,≥ 64,2,0.25,0.25
CC[C@H]1OC(=O)[C@H](C)C(=O)[C@H](C)[C@@H](O[C@@H]2O[C@H](C)C[C@H](N(C)C)[C@H]2O)[C@](C)(OC)C[C@@H](C)C(=O)[C@H](C)[C@H]2N(CCCCn3cnc(-c4cccnc4)c3)C(=O)O[C@]12C [TELITHROMYCIN],> 64,4,1,≤ 0.125,,≤ 0.125,0.25,0.5,0.23,> 50,0.25,> 50,≤ 0.125,≥ 64,≤ 0.125,0.5,
CC[C@H]1OC(=O)[C@H](C)[C@@H](O[C@H]2C[C@@](C)(OC)[C@@H](OCCNCCOCCNc3cc4c(=O)c(C(=O)O)cn(C5CC5)c4cc3Cl)[C@H](C)O2)[C@H](C)[C@@H](O[C@@H]2O[C@H](C)C[C@H](N(C)C)[C@H]2O)[C@](C)(O)C[C@@H](C)CN(C)[C@H](C)[C@H]2OC(=O)O[C@@]21C,32,0.5,0.5,≤ 0.125,,≤ 0.125,,0.25,0.28,60,0.25,70,≤ 0.125,32,≤ 0.125,,
CC[C@H]1OC(=O)[C@H](C)[C@@H](O[C@H]2C[C@@](C)(OC)[C@@H](OCCCC(=O)NCCOCCOCCNc3cc4c(=O)c(C(=O)O)cn(C5CC5)c4cc3Cl)[C@H](C)O2)[C@H](C)[C@@H](O[C@@H]2O[C@H](C)C[C@H](N(C)C)[C@H]2O)[C@](C)(O)C[C@@H](C)CN(C)[C@H](C)[C@@H](O)[C@]1(C)O,64,4,8,16,64,2,1,64,,,8,,≤ 0.125,≥ 64,0.25,0.25,0.5
CC[C@H]1OC(=O)[C@H](C)[C@@H](O[C@H]2C[C@@](C)(OC)[C@@H](OCCNCCNc3cc4c(=O)c(C(=O)O)cn(C5CC5)c4cc3Cl)[C@H](C)O2)[C@H](C)[C@@H](O[C@@H]2O[C@H](C)C[C@H](N(C)C)[C@H]2O)[C@](C)(O)C[C@@H](C)CN(C)[C@H](C)[C@@H](O)[C@]1(C)O,> 64,16,2,4,64,0.5,8,64,,,8,,≤ 0.125,≥ 64,≤ 0.125,0.25,1
CC[C@H]1OC(=O)[C@H](C)[C@@H](O[C@H]2C[C@@](C)(OC)[C@@H](OCCCC(=O)NCCNc3cc4c(cc3F)c(=O)c(C(=O)O)cn4C3CC3)[C@H](C)O2)[C@H](C)[C@@H](O[C@@H]2O[C@H](C)C[C@H](N(C)C)[C@H]2O)[C@](C)(O)C[C@@H](C)CN(C)[C@H](C)[C@@H](O)[C@]1(C)O,64,16,8,8,1,2,16,8,,,16,,1,≥ 64,1,4,1
CC[C@H]1OC(=O)[C@H](C)[C@@H](O[C@H]2C[C@@](C)(OC)[C@@H](O)[C@H](C)O2)[C@H](C)[C@@H](O[C@@H]2O[C@H](C)C[C@H](N(C)C)[C@H]2O)[C@](C)(O)C[C@@H](C)CN(C)[C@H](C)[C@@H](O)[C@]1(C)O [AZITHROMYCIN],> 64,> 64,1,1,> 64,0.25,1,> 64,,,> 64,,≤ 0.125,≥ 64,≤ 0.125,4,8
